# From PubChem BioAssay AID463184 (Molecular Libraries Program, Specialized Chemistry Center, …, 2010)
# The source made the active and inactive calls.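 How the source made its calls: active means IC50 of 10 microM or lower; inactive means the rest.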
# Biological target: Transitional endoplasmic reticulum ATPase (Homo sapiens) (UniProt P55072)
# Experiment: inhibition of purified VCP ATP hydrolysis – biochemical, dose response (AID 463184)
# Conditions: purified p97 ATPase, Kinase-Glo luminescence
# Outline: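 System – human p97 ATPase · Reagent – ATP substrate, added from 500 µM stock · Times – Compound–enzyme 10 min at RT, ATP hydrolysis 30 min, 37 °C · Signal – Kinase-Glo Plus luminescence measuring leftover ATP · Measure – IC50 from hyperbolic fit of percent remaining enzyme activity · Benchmarks – DMSO wells and no-enzyme wells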
# Chain of Transitional endoplasmic reticulum ATPase (Homo sapiens) (P55072 whole entry, looked up): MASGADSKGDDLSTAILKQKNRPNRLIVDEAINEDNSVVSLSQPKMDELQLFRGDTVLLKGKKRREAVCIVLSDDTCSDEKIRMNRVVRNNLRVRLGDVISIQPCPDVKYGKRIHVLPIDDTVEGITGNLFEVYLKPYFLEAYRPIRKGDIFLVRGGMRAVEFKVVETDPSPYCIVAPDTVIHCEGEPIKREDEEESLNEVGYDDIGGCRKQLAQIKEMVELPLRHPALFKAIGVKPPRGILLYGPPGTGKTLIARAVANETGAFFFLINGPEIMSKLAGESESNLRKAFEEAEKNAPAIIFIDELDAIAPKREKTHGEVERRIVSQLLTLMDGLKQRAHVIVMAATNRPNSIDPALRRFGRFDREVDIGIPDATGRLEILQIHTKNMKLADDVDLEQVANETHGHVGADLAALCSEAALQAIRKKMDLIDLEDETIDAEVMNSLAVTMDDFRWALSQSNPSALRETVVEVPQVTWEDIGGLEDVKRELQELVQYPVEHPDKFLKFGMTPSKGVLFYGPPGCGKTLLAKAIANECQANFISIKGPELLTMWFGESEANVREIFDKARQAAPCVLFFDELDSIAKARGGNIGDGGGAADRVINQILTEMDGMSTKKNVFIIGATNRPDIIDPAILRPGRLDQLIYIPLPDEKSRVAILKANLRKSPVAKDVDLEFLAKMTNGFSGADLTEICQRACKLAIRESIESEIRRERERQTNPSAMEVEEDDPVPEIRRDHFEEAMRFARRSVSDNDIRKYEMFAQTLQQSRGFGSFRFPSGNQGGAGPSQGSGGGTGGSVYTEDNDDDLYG
row,SMILES,IC50
1,Clc1ccccc1CNc1nc(NCc2ccccc2)c2ccccc2n1,5.3 µM
2,Brc1ccccc1CNc1nc(NCc2ccccc2)c2ccccc2n1,2 µM
3,Brc1cccc(CNc2nc(NCc3ccccc3)c3ccccc3n2)c1,3.7 µM
4,Fc1ccccc1CNc1nc(NCc2ccccc2)c2ccccc2n1,2.9 µM
5,CCc1nc2ccccc2n1CC(=O)OC/C(O)=C(/C#N)c1nc2ccccc2[nH]1,inactive
6,Cc1ccc(CNc2nc(NCc3ccccc3)c3ccccc3n2)cc1,3 µM
7,Cc1ccccc1CNc1nc(NCc2ccccc2)c2ccccc2n1,2.7 µM
8,N#C/C(=C(\O)COC(=O)CCC(=O)c1ccc2c(c1)OCCO2)c1nc2ccccc2[nH]1,10 µM
9,Fc1cccc(CNc2nc(NCc3ccccc3)c3ccccc3n2)c1,3.1 µM
10,Fc1ccc(CNc2nc(NCc3ccccc3)c3ccccc3n2)cc1,2.6 µM
11,c1ccc(CNc2nc(NCc3ccccc3)c3ccccc3n2)cc1,1.6 µM
12,N#C/C(=C(\O)COC(=O)C1COc2ccccc2O1)c1nc2ccccc2[nH]1 (stereo not drawn),inactive
13,Brc1ccc(CNc2nc(NCc3ccccc3)c3ccccc3n2)cc1,4.3 µM
14,COc1cccc(CNc2nc(NCc3ccccc3)c3ccccc3n2)c1,4.5 µM
15,COc1ccc(CNc2nc(NCc3ccccc3)c3ccccc3n2)cc1,3 µM
16,COc1ccccc1CNc1nc(NCc2ccccc2)c2ccccc2n1,3.6 µM
17,FC(F)(F)c1ccc(CNc2nc(NCc3ccccc3)c3ccccc3n2)cc1,2.6 µM
18,Cc1cccc(CNc2nc(NCc3ccccc3)c3ccccc3n2)c1,2.3 µM
19,N#C/C(=C(\O)COC(=O)CNc1ccc(C(F)(F)F)cc1[N+](=O)[O-])c1nc2ccccc2[nH]1,inactive

# Next, values leading:
row,IC50,SMILES
1,3 µM,Clc1ccc(CNc2nc(NCc3ccccc3)c3ccccc3n2)cc1Cl
2,inactive,Nc1nc(CCl)nc(Nc2ccc(Oc3ccccc3)cc2)n1
3,4.7 µM,FC(F)(F)c1cc(CNc2nc(NCc3ccccc3)c3ccccc3n2)ccc1Cl
4,inactive,Nc1nc(CCl)nc(N(c2ccccc2)c2ccccc2)n1
5,3.1 µM,Clc1ccc(CNc2nc(NCc3ccccc3)c3ccccc3n2)cc1
6,inactive,Cc1c(Cl)cccc1Nc1nc(N)nc(CCl)n1
7,2.7 µM,Clc1cccc(CNc2nc(NCc3ccccc3)c3ccccc3n2)c1
8,inactive,CC(C)c1ccc(Nc2nc(N)nc(CCl)n2)cc1
9,inactive,Nc1nc(CCl)nc(Nc2ccc(Cl)c(Cl)c2)n1
